ChEMBL document CHEMBL5724801, “EUbOPEN Chemogenomics Library - Multiplex” (2024)
“And” between values parts separate entries of the source, which are not always exact repeats. Equal entries are not always repeated.

Tested on: U2OS
Experiment: Multiplex assay against U2OS
Type: toxicity, cell-based
Conditions: human
Method in brief: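 Cells stained live at seeding with Hoechst33342, BioTracker Green Microtubule Cytoskeleton Dye, MitoTracker Red and Annexin V Alexa Fluor 680 were imaged on a CQ1 microscope at 37°C and 5% CO2 after compound addition. Their classification by CellPathfinder machine-learning gating ran from Hoechst high-intensity objects versus normal cells, to healthy, pyknosed or fragmented nuclei among normal cells, to mitotic or apoptotic among pyknosed cells. Tubulin, mitochondrial-mass and membrane-permeability phenotypes are per cents of healthy-nucleus cells.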

[1] = 12 h, 1 µM, compound concentration 1 uM
[2] = 12 h, 10 µM, compound concentration 10 uM
[3] = 24 h, 1 µM, compound concentration 1 uM
[4] = 24 h, 10 µM, compound concentration 10 uM
[5] = 48 h, 1 µM, compound concentration 1 uM
[6] = 48 h, 10 µM, compound concentration 10 uM

CC(C)(O)c1cnc(N2C[C@@]3(CCC[C@](C)(Cn4cnc5ccc(C#N)cc54)C3)OC2=O)cn1 [GSK2798745]
Population Apoptotic (%) [1]: 63.64% and 30.77% | Population Fragmented Nuclei (%) [1]: 3.45% and 3.94% | Population Healthy Nuclei (%) [1]: 87.8% and 85.83% | Population Hoechst High Intensity Objects (%) [1]: 0% | Population Membrane Permeable-Phenotype (%) [1]: 0.6% and 4.59% | Population Mitochondria Different-Phenotype (%) [1]: 0.3% and 10.09% | Population Mitotic Cells (%) [1]: 36.36% and 69.23% | Population Normal (%) [1]: 100% | Population Pyknosed Nuclei (%) [1]: 8.75% and 10.24% | Population Tubulin-Different-Phenotype (%) [1]: 1.51% and 0% | Total Cell Count [1]: 377 and 127 | Population Apoptotic (%) [2]: 39.02% and 48.39% | Population Fragmented Nuclei (%) [2]: 1.62% and 2.98% | Population Healthy Nuclei (%) [2]: 87.33% and 78.57% | Population Hoechst High Intensity Objects (%) [2]: 0% | Population Membrane Permeable-Phenotype (%) [2]: 2.16% and 6.06% | Population Mitotic Cells (%) [2]: 60.98% and 51.61% | Population Normal (%) [2]: 100% | Population Pyknosed Nuclei (%) [2]: 11.05% and 18.45% | Population Tubulin-Different-Phenotype (%) [2]: 3.7% and 1.52% | Total Cell Count [2]: 371 and 168 | Population Apoptotic (%) [3]: 40.48% and 23.53% | Population Fragmented Nuclei (%) [3]: 1.65% and 5.56% | Population Healthy Nuclei (%) [3]: 89.67% and 83.95% | Population Hoechst High Intensity Objects (%) [3]: 0% | Population Membrane Permeable-Phenotype (%) [3]: 0.23% and 2.94% | Population Mitochondria Different-Phenotype (%) [3]: 0.23% and 2.94% | Population Mitotic Cells (%) [3]: 59.52% and 76.47% | Population Normal (%) [3]: 100% | Population Pyknosed Nuclei (%) [3]: 8.68% and 10.49% | Population Tubulin-Different-Phenotype (%) [3]: 0.69% and 0% | Total Cell Count [3]: 484 and 162 | Population Apoptotic (%) [4]: 44% and 37.5% | Population Fragmented Nuclei (%) [4]: 1.39% and 4.31% | Population Healthy Nuclei (%) [4]: 88.71% and 84.21% | Population Hoechst High Intensity Objects (%) [4]: 0.2% and 0% | Population Membrane Permeable-Phenotype (%) [4]: 1.34% and 6.25% | Population Mitochondria Different-Phenotype (%) [4]: 0.67% and 8.52% | Population Mitotic Cells (%) [4]: 56% and 62.5% | Population Normal (%) [4]: 99.8% and 100% | Population Pyknosed Nuclei (%) [4]: 9.9% and 11.48% | Population Tubulin-Different-Phenotype (%) [4]: 3.12% and 1.7% | Total Cell Count [4]: 506 and 209 | Population Apoptotic (%) [5]: 34.95% and 33.33% | Population Fragmented Nuclei (%) [5]: 3.43% and 2.22% | Population Healthy Nuclei (%) [5]: 85.16% and 84.44% | Population Hoechst High Intensity Objects (%) [5]: 0% | Population Membrane Permeable-Phenotype (%) [5]: 1.17% and 3.07% | Population Mitochondria Different-Phenotype (%) [5]: 0.13% and 4.82% | Population Mitotic Cells (%) [5]: 65.05% and 66.67% | Population Normal (%) [5]: 100% | Population Pyknosed Nuclei (%) [5]: 11.41% and 13.33% | Population Tubulin-Different-Phenotype (%) [5]: 0.52% and 1.32% | Population Apoptotic (%) [6]: 52.17% and 44.9% | Population Fragmented Nuclei (%) [6]: 2.1% and 0.91% | Population Healthy Nuclei (%) [6]: 87.73% and 84.29% | Population Hoechst High Intensity Objects (%) [6]: 0% | Population Membrane Permeable-Phenotype (%) [6]: 1.26% and 1.79% | Population Mitochondria Different-Phenotype (%) [6]: 0.5% and 9.68% | Population Mitotic Cells (%) [6]: 47.83% and 55.1% | Population Normal (%) [6]: 100% | Population Pyknosed Nuclei (%) [6]: 10.17% and 14.8% | Population Tubulin-Different-Phenotype (%) [6]: 3.65% and 0.36% | Total Cell Count [6]: 905 and 331

CCOC(=O)c1cnn(-c2ccc(NC(=O)C(Cl)=C(Cl)Cl)cc2)c1C(F)(F)F
Population Apoptotic (%) [1]: 35.29% and 57.89% | Population Fragmented Nuclei (%) [1]: 2.52% and 2.35% | Population Healthy Nuclei (%) [1]: 88.92% and 86.47% | Population Hoechst High Intensity Objects (%) [1]: 0% | Population Membrane Permeable-Phenotype (%) [1]: 0.57% and 2.72% | Population Mitochondria Different-Phenotype (%) [1]: 0.85% and 4.76% | Population Mitotic Cells (%) [1]: 64.71% and 42.11% | Population Normal (%) [1]: 100% | Population Pyknosed Nuclei (%) [1]: 8.56% and 11.18% | Population Tubulin-Different-Phenotype (%) [1]: 0.57% and 0% | Total Cell Count [1]: 397 and 170 | Population Apoptotic (%) [2]: 21.96% and 33.6% | Population Fragmented Nuclei (%) [2]: 2.71% and 4.35% | Population Healthy Nuclei (%) [2]: 8.13% and 5.07% | Population Hoechst High Intensity Objects (%) [2]: 0% | Population Membrane Permeable-Phenotype (%) [2]: 11.11% and 28.57% | Population Mitotic Cells (%) [2]: 78.04% and 66.4% | Population Normal (%) [2]: 100% | Population Pyknosed Nuclei (%) [2]: 89.16% and 90.58% | Population Tubulin-Different-Phenotype (%) [2]: 25.93% and 14.29% | Total Cell Count [2]: 332 and 138 | Population Apoptotic (%) [3]: 36.07% and 39.02% | Population Fragmented Nuclei (%) [3]: 1.33% and 1.84% | Population Healthy Nuclei (%) [3]: 87.12% and 79.26% | Population Hoechst High Intensity Objects (%) [3]: 0% | Population Membrane Permeable-Phenotype (%) [3]: 0.43% and 0.58% | Population Mitochondria Different-Phenotype (%) [3]: 0.43% and 4.07% | Population Mitotic Cells (%) [3]: 63.93% and 60.98% | Population Normal (%) [3]: 100% | Population Pyknosed Nuclei (%) [3]: 11.55% and 18.89% | Population Tubulin-Different-Phenotype (%) [3]: 0.22% and 0% | Total Cell Count [3]: 528 and 217 | Population Apoptotic (%) [4]: 65.22% and 84.92% | Population Fragmented Nuclei (%) [4]: 3.27% and 2.76% | Population Healthy Nuclei (%) [4]: 7.74% and 10.34% | Population Hoechst High Intensity Objects (%) [4]: 0% | Population Membrane Permeable-Phenotype (%) [4]: 30.77% and 46.67% | Population Mitochondria Different-Phenotype (%) [4]: 0% and 13.33% | Population Mitotic Cells (%) [4]: 34.78% and 15.08% | Population Normal (%) [4]: 100% | Population Pyknosed Nuclei (%) [4]: 88.99% and 86.9% | Population Tubulin-Different-Phenotype (%) [4]: 57.69% and 60% | Total Cell Count [4]: 336 and 145 | Population Apoptotic (%) [5]: 48.86% and 64.44% | Population Fragmented Nuclei (%) [5]: 5.03% and 2.12% | Population Healthy Nuclei (%) [5]: 85.95% and 84.24% | Population Hoechst High Intensity Objects (%) [5]: 0% | Population Membrane Permeable-Phenotype (%) [5]: 1.31% and 2.52% | Population Mitochondria Different-Phenotype (%) [5]: 0.12% and 2.16% | Population Mitotic Cells (%) [5]: 51.14% and 35.56% | Population Normal (%) [5]: 100% | Population Pyknosed Nuclei (%) [5]: 9.03% and 13.64% | Population Tubulin-Different-Phenotype (%) [5]: 1.07% and 1.44% | Total Cell Count [5]: 975 and 330 | Population Apoptotic (%) [6]: 86.63% and 98.18% | Population Fragmented Nuclei (%) [6]: 2.51% and 10.64% | Population Healthy Nuclei (%) [6]: 38.87% and 50.35% | Population Hoechst High Intensity Objects (%) [6]: 0% | Population Membrane Permeable-Phenotype (%) [6]: 8.06% and 23.94% | Population Mitochondria Different-Phenotype (%) [6]: 11.29% and 15.49% | Population Normal (%) [6]: 100% | Population Pyknosed Nuclei (%) [6]: 58.62% and 39.01% | Population Tubulin-Different-Phenotype (%) [6]: 66.94% and 47.89% | Total Cell Count [6]: 319 and 141
